This is an account of results in ChEMBL document CHEMBL1153488, “Discovery of (3-endo)-3-(2-cyano-2,2-diphenylethyl)-8,8-dimethyl-8-azoniabicyclo[3.2.1]octane bromide as an efficacious inhaled muscarinic acetylcholine receptor antagonist for the treatment of COPD” (Bioorg Med Chem Lett, 2009).

Assay [1] concerns the target T1, Muscarinic acetylcholine receptor M3 (Homo sapiens, UniProt P20309). In words: Agonist activity at human cloned muscarinic M3 receptor expressed in CHO cells assessed as effect on calcium mobilization by FLIPR. The class given is functional, cell-based. The procedure, abridged:
(§1)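 CHO cells stably carrying cloned human M1, M2 or M3 receptor; compound applied alone and checked for direct receptor stimulation, read as calcium mobilization on a standard FLIPR protocol.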
Target sequence in this assay (P20309 whole entry, looked up): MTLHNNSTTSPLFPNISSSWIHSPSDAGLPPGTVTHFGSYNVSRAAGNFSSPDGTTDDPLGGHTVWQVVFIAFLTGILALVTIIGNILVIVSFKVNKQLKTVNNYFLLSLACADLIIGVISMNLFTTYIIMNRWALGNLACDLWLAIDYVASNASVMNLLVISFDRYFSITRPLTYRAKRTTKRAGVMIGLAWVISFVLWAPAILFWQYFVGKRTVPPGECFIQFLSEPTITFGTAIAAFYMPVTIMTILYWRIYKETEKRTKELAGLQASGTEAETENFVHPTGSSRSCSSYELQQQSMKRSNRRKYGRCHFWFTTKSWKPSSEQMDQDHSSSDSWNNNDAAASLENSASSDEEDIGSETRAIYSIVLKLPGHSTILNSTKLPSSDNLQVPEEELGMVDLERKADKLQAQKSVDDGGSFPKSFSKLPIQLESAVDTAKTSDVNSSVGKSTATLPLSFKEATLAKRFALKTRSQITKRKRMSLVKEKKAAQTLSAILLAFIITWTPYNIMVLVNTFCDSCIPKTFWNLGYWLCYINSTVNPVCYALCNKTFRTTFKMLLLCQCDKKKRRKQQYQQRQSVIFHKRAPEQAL

The target in assay [2] is T2, Muscarinic acetylcholine receptor M1 (Homo sapiens, UniProt P11229).
T2 sequence (P11229 whole entry): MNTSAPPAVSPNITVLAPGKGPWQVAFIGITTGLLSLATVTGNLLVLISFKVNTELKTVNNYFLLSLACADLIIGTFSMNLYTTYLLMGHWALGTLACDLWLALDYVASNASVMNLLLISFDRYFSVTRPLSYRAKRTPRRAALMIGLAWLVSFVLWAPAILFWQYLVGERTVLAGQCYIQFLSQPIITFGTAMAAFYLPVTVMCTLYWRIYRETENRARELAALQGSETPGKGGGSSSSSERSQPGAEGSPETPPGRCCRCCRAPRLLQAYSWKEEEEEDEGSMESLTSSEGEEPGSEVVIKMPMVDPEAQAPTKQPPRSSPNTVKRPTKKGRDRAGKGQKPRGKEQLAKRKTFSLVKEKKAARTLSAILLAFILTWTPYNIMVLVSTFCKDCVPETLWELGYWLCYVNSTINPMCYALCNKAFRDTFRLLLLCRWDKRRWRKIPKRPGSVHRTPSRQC
In words: Antagonist activity against human cloned muscarinic M1 receptor expressed in CHO cells assessed as inhibition of acetylcholine-induced calcium mobilization by FLIPR. The class given is functional, cell-based. On the technique in general: Calcium assays in cells follow changes in intracellular calcium, usually with a dye or a luminescent sensor.

The target of assay [3] is T1, Muscarinic acetylcholine receptor M3. Briefly: Displacement of [3H]N-methyl Scopolamine from human cloned muscarinic M3 receptor expressed in CHO cell membrane. In kind it is cell membranes. The procedure, abridged: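 SPA-format competition binding on membranes from CHO cells expressing the human M3 receptor, against 0.5 nM [3H]-N-methyl scopolamine. Ki values are the mean of two or more independent assays.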
Target sequence in this assay (P20309 whole entry): as the sequence (P20309 whole entry, looked up) above
On the technique in general: In a radioligand displacement assay an active substance lowers the binding of a labelled ligand.

The target of assay [4] is T3, Muscarinic acetylcholine receptor M1 (Homo sapiens) (UniProt P11229).
T3 sequence (whole entry): T2 sequence (P11229 whole entry)
Briefly: Agonist activity at human cloned muscarinic M1 receptor expressed in CHO cells assessed as effect on calcium mobilization by FLIPR. In kind it is functional, cell-based. The procedure, abridged: as §1

The target in assay [5] is T2, Muscarinic acetylcholine receptor M1. Briefly: Displacement of [3H]N-methyl Scopolamine from human cloned muscarinic M1 receptor expressed in CHO cell membrane. The class given is cell membranes. The procedure, abridged: (§2)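 SPA format with CHO cell membrane preparations bearing human M1 or M2 receptor; competition versus 0.5 nM [3H]-N-methyl scopolamine; Ki reported; mean of two or more independent assays.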

Assay [6] addresses T4, Muscarinic acetylcholine receptor M2 (Homo sapiens) (UniProt P08172).
T4 sequence (whole entry): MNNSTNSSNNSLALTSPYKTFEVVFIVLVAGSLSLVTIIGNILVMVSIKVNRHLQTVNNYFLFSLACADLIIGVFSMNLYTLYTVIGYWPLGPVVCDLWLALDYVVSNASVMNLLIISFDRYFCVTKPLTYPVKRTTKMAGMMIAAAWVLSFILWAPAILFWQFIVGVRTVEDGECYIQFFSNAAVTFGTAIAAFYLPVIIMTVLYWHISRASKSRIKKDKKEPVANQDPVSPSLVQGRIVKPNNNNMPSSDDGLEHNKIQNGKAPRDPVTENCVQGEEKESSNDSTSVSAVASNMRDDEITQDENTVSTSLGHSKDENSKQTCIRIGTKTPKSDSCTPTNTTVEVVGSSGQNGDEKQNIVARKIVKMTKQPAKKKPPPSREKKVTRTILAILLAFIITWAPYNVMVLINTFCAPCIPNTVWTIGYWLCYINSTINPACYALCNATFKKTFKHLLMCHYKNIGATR
Briefly: Agonist activity at human cloned muscarinic M2 receptor expressed in CHO cells assessed as effect on calcium mobilization by FLIPR. In kind it is functional, cell-based. The essentials:
as §1

Assay [7] addresses T5, Muscarinic acetylcholine receptor M2 (Homo sapiens, UniProt P08172).
T5 sequence (P08172 whole entry): T4 sequence (whole entry)
Briefly: Displacement of [3H]N-methyl Scopolamine from human cloned muscarinic M2 receptor expressed in CHO cell membrane. In kind it is cell membranes. The procedure, abridged:
as §2

Assay [8] concerns the target T1, Muscarinic acetylcholine receptor M3. Briefly: Antagonist activity against human cloned muscarinic M3 receptor expressed in CHO cells assessed as inhibition of acetylcholine-induced calcium mobilization by FLIPR. The class given is functional, cell-based.
Target sequence in this assay (P20309 whole entry): as the sequence (P20309 whole entry, looked up) above
A further assay concerns Mus musculus. In words: Bronchoprotection in Balb/C mouse bronchoconstriction model assessed as inhibition of aerosolized methacholin-induced bronchoconstriction at 5 ug administered intranasally 24 hrs before methacholin challenge. The class given is functional.
Assay [9] has as its target T1, Muscarinic acetylcholine receptor M3. In words: Antagonist activity against human cloned muscarinic M3 receptor expressed in CHO cells assessed as inhibition of acetylcholine-induced calcium mobilization by measuring ratio of acetylcholine EC50 in presence and absence of compound by FLIPR assay. The class given is functional, cell-based. Particulars: read-out: pA2 (converted). The essentials:
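CHO cells expressing cloned human M3 receptor, stimulated with ACh. Calcium mobilization read by a standard FLIPR protocol. ACh EC50 was measured with and without a single concentration of compound, and pA2 was derived from the ratio of the EC50s.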
Target sequence in this assay (P20309 whole entry): as the sequence (P20309 whole entry, looked up) above

In assay [10] the target is T5, Muscarinic acetylcholine receptor M2. In words: Antagonist activity against human cloned muscarinic M2 receptor expressed in CHO cells assessed as inhibition of acetylcholine-induced calcium mobilization by FLIPR. In kind it is functional, cell-based.
The target is the same in assay [11]. In words: Antagonist activity against human cloned muscarinic M2 receptor expressed in CHO cells assessed as inhibition of acetylcholine-induced calcium mobilization by measuring ratio of acetylcholine EC50 in presence and absence of compound by FLIPR assay. In kind it is functional, cell-based. Particulars: read-out: pA2 (converted). The essentials: (§3)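 Run as pA2 determination on FLIPR in CHO cells expressing human M1 or M2 receptor: ACh concentration–response run with and without a single concentration of compound, calcium mobilization read, and the ratio of ACh EC50 values used to derive pA2.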

Assay [12] deals with T2, Muscarinic acetylcholine receptor M1. Briefly: Antagonist activity against human cloned muscarinic M1 receptor expressed in CHO cells assessed as inhibition of acetylcholine-induced calcium mobilization by measuring ratio of acetylcholine EC50 in presence and absence of compound by FLIPR assay. In kind it is functional, cell-based. Particulars: read-out: pA2 (converted). The essentials: as §3

Active and inactive are the calls of the source. The calls are words filed in the database; no cut-off is given here.

One may read the IC50 as the concentration needed to halve the response being measured. The Ki is the equilibrium dissociation constant of an inhibitor or competing ligand from its target. Consider `C[N+]1(C)[C@@H]2CC[C@H]1C[C@@H](CC(CO)(c1ccccc1)c1ccccc1)C2.[Br-]`, for which the outcome in assay [1], in [4] and in assay [6] was inactive. Moreover, the IC50 in assay [2], in assay [8] and in assay [10] was below 10 nM in each case. Besides, the Ki is 2.51 nM in assay [3], 1.26 nM in [5] and 3.98 nM in assay [7]. Also, in the assay on Mus musculus, the “inhibition (INH)” value came to 23%. The Kb in assay [9] is 3.16 nM; in [11] it was 5.01 nM; in assay [12] it was 1.58 nM.
In the case of `C[N+]1(C)[C@@H]2CC[C@H]1C[C@@H](CC(O)(c1ccccc1)c1ccccc1)C2.[Br-]`, the outcome in assay [1], in assay [4] and in assay [6] was inactive. Moreover, the IC50 in assay [2], in assay [8] and in assay [10] was below 10 nM each time. For the same compound, the Ki in assay [3] is 3.16 nM; in assay [5] it was 1.58 nM; in [7], 3.98 nM. Also, in the assay with Mus musculus, the “inhibition (INH)” value amounted to 34%. Also, the Kb in [9] was 0.501 nM; in [11] it was 0.501 nM; in assay [12], 0.251 nM.
`CCNC(=O)NCC(C[C@H]1C[C@H]2CC[C@@H](C1)N2C)(c1ccccc1)c1ccccc1`: the outcome in [1], in assay [4] and in assay [6] was inactive. Besides, the IC50 in [2] stood at 1280 nM; in [8] it was 1940 nM; in [10], 1550 nM.
Consider `CN1[C@@H]2CC[C@H]1C[C@@H](CC(c1ccccc1)(c1ccccc1)c1ccccc1)C2`, for which the result in [1], in assay [4] and in [6] was inactive. For the same compound, the IC50 in [2] was found to be 105 nM; in [8] it was 206 nM; in assay [10], 1200 nM.
In the case of `CN1[C@@H]2CC[C@H]1C[C@@H](CC(CNC(=O)NCc1ccccc1)(c1ccccc1)c1ccccc1)C2`, the outcome in assay [1], in [4] and in assay [6] was inactive. Besides, the results for the IC50 in assay [2], in [8] and in assay [10] were 1020 nM, 1340 nM and 1270 nM, respectively.
For the compound `CN1[C@@H]2CC[C@H]1C[C@@H](CC(C#N)(c1ccccc1)c1ccccc1)C2`, the result in [1], in [4] and in [6] was inactive. Besides, the IC50 in [2], in [8] and in assay [10] was below 10 nM in each case. Moreover, the Ki in [3] was 0.158 nM; in [5], 0.1 nM; in assay [7], 0.501 nM. Besides, the “inhibition (INH)” value with Mus musculus is on record as 11%. The figures for the Kb in assay [9], in [11] and in assay [12] were 0.0631 nM, 0.316 nM and 0.0158 nM, respectively.
As for `CN1[C@@H]2CC[C@H]1C[C@@H](CC(CNS(C)(=O)=O)(c1ccccc1)c1ccccc1)C2`, the result in assay [1], in assay [4] and in [6] was inactive. For the same compound, the IC50 in [2] is 1600 nM; in [8], 2730 nM; in [10] it was 2120 nM.
Regarding `CC(=O)NCC(C[C@H]1C[C@H]2CC[C@@H](C1)N2C)(c1ccccc1)c1ccccc1`, the outcome in assay [1], in assay [4] and in assay [6] was inactive. Also, the IC50 in assay [2] amounted to 2200 nM; in assay [8], 2900 nM; in assay [10], 3480 nM.
Take `CN1[C@@H]2CC[C@H]1C[C@@H](CC(C(=O)NCc1ccccc1)(c1ccccc1)c1ccccc1)C2`: the result in assay [1], in [4] and in assay [6] was inactive. Moreover, the IC50 in assay [2] is 596 nM; in assay [8], 839 nM; in assay [10], 545 nM.
On to `CN1[C@@H]2CC[C@H]1C[C@@H](CC(CNS(=O)(=O)c1ccccc1)(c1ccccc1)c1ccccc1)C2`, for which the outcome in [1], in assay [4] and in assay [6] was inactive. The results for the IC50 in [2], in assay [8] and in assay [10] were 770 nM, 1060 nM and 458 nM, respectively.
For the compound `CN1[C@@H]2CC[C@H]1C[C@@H](CC(CNC(N)=O)(c1ccccc1)c1ccccc1)C2`, the result in [1], in [4] and in [6] was inactive. In addition, the results for the IC50 in assay [2], in assay [8] and in assay [10] were 3830 nM, 6400 nM and 5340 nM, respectively.
`CN1[C@@H]2CC[C@H]1C[C@@H](CC(CO)(c1ccccc1)c1ccccc1)C2`: the outcome in assay [1], in assay [4] and in assay [6] was inactive. For the same compound, the IC50 in [2], in assay [8] and in assay [10] was below 10 nM throughout. Also, the Ki in assay [3] is 2.51 nM; in assay [5] it was 1 nM; in assay [7] it was 12.6 nM. For the same compound, the “inhibition (INH)” value in the assay with Mus musculus amounted to 15%. In addition, the Kb is 3.98 nM in assay [9], 6.31 nM in assay [11] and 1.26 nM in assay [12].
In the case of `CN1[C@@H]2CC[C@H]1C[C@@H](CC(C(=O)O)(c1ccccc1)c1ccccc1)C2`, the result in assay [1], in assay [4] and in assay [6] was inactive. Further, the IC50 in [2] worked out at 277 nM; in assay [8], 687 nM; in [10], 240 nM.
